The record followed here is ChEMBL document CHEMBL5385966, “Synthesis and biological evaluation of new naphthalimide-thiourea derivatives as potent antimicrobial agents active against multidrug-resistant Staphylococcus aureus and Mycobacterium tuberculosis” (RSC Med Chem, 2024).

The test system of one series is Pseudomonas aeruginosa. Nature of the series: Antibacterial activity against Pseudomonas aeruginosa ATCC 27853 assessed as bacterial growth inhibition incubated for 16 to 18 hrs by CLSI based antibiotic susceptibility testing method. As to conditions: time 16-18 hrs. Format: functional, organism-based. Summed up:
(§1)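 Broth microdilution in cation-adjusted Mueller-Hinton broth. Compounds were tested at […], with levofloxacin as reference and medium-only controls. Plates were incubated at 37 °C for 16-18 h. MIC was the lowest concentration with no visible growth; three independent determinations, each in duplicate.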

For series [1], the system named is Staphylococcus aureus. Nature of the series: Antibacterial activity against methicillin/ceftriaxone/meropenem-resistant Staphylococcus aureus NRS10191 clinical isolate assessed as bacterial growth inhibition incubated for 16 to 18 hrs by CLSI based antibiotic susceptibility testing method. Format: functional. As to conditions: time 16-18 hrs. Summed up: as §1

The test system of series [2] is Staphylococcus aureus. Nature of the series: Antibacterial activity against methicillin/ceftriaxone/meropenem/gentamycin/linezolid-resistant Staphylococcus aureus NRS10119 clinical isolate assessed as bacterial growth inhibition incubated for 16 to 18 hrs by CLSI based antibiotic susceptibility testing method. The series is classed as functional. As to conditions: time 16-18 hrs. Summed up: as §1

Another series concerns Acinetobacter baumannii. Put plainly: Antibacterial activity against Acinetobacter baumannii BAA 1605 assessed as bacterial growth inhibition incubated for 16 to 18 hrs by CLSI based antibiotic susceptibility testing method. The series is classed as functional, organism-based. As to conditions: time 16-18 hrs. Summed up: as §1
The subject of series [3] is Staphylococcus aureus. Put plainly: Antibacterial activity against methicillin/ceftriaxone/meropenem/vancomycin/teicoplanin-resistant Staphylococcus aureus VRS4 clinical isolate assessed as bacterial growth inhibition incubated for 16 to 18 hrs by CLSI based antibiotic susceptibility testing method. As to conditions: time 16-18 hrs. The series is classed as functional. Summed up: as §1

Series [4] relates to Staphylococcus aureus. Put plainly: Antibacterial activity against methicillin/ceftriaxone/meropenem/gentamycin/linezolid-resistant Staphylococcus aureus NRS10100 clinical isolate assessed as bacterial growth inhibition incubated for 16 to 18 hrs by CLSI based antibiotic susceptibility testing method. The following applies: time 16-18 hrs. Format: functional. The gist of the method:
as §1

Series [5] relates to Staphylococcus aureus. Put plainly: Antibacterial activity against methicillin/ceftriaxone/meropenem-resistant Staphylococcus aureus NRS10193 clinical isolate assessed as bacterial growth inhibition incubated for 16 to 18 hrs by CLSI based antibiotic susceptibility testing method. The series is classed as functional. As to conditions: time 16-18 hrs. Summed up: as §1
The test system of series [6] is Staphylococcus aureus. Nature of the series: Antibacterial activity against methicillin/ceftriaxone/meropenem/gentamycin/vancomycin/teicoplanin-resistant Staphylococcus aureus VRS1 clinical isolate assessed as bacterial growth inhibition incubated for 16 to 18 hrs by CLSI based antibiotic susceptibility testing method. The series is classed as functional. The following applies: time 16-18 hrs. Summed up:
as §1

For series [7], the system named is Staphylococcus aureus. Nature of the series: Antibacterial activity against methicillin-sensitive Staphylococcus aureus ATCC 29213 clinical isolate assessed as bacterial growth inhibition incubated for 16 to 18 hrs by CLSI based antibiotic susceptibility testing method. As to conditions: time 16-18 hrs. Format: functional. Summed up:
as §1

Series [8] can be described thus: Cytotoxicity against African green monkey Vero cells by MTT assay. Format: toxicity, cell-based. As to conditions: chlorocebus sabaeus. Summed up: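 Vero cells were seeded at ~10³ per well at 37 °C, 5% CO2. After 24 h, compounds were added at 5-100 mg/L for 72 h. […] was added for 4 h, formazan was dissolved in DMSO and read at 540 nm. CC50 was taken as the lowest concentration reducing viability by 50%; doxorubicin was the positive control; triplicate.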
(Tetrazolium dyes change colour on reduction, which living cells bring about.)

The subject of series [9] is Staphylococcus aureus. Put plainly: Antibacterial activity against methicillin/ceftriaxone-resistant Staphylococcus aureus NRS10194 clinical isolate assessed as bacterial growth inhibition incubated for 16 to 18 hrs by CLSI based antibiotic susceptibility testing method. Format: functional. As to conditions: time 16-18 hrs. Summed up:
as §1

Series [10] deals with Staphylococcus aureus. Nature of the series: Antibacterial activity against methicillin/ceftriaxone/meropenem/vancomycin/teicoplanin-resistant Staphylococcus aureus VRS12 clinical isolate assessed as bacterial growth inhibition incubated for 16 to 18 hrs by CLSI based antibiotic susceptibility testing method. The series is classed as functional. As to conditions: time 16-18 hrs. The gist of the method: as §1

The test system of the next series is Escherichia coli. Put plainly: Antibacterial activity against Escherichia coli ATCC 25922 assessed as bacterial growth inhibition incubated for 16 to 18 hrs by CLSI based antibiotic susceptibility testing method. As to conditions: time 16-18 hrs. The series is classed as functional, organism-based. Summed up: as §1
The next series concerns Mycobacteroides chelonae. Put plainly: Antimycobacterial activity against Mycobacteroides chelonae ATCC 35752 assessed as bacterial growth inhibition incubated for 72 hrs by resazurin dye based broth microdilution method. Format: functional, organism-based. The gist of the method: (§2)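 Broth microdilution in Middlebrook 7H9 with 10% ADC-Tween-80 (0.2% glycerol, 0.05% Tween-80), inoculum ~10⁶ cfu/mL. Compounds came from 10 mg/mL DMSO stocks and were tested as two-fold serial dilutions at 37 °C, 7 days for M. tuberculosis H37Rv and 72 h for NTM. Growth was read visually with PrestoBlue resazurin dye; MIC was the lowest concentration preventing growth. Triplicate determinations, each in duplicate.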

The subject of series [11] is Staphylococcus aureus. Nature of the series: Antibacterial activity against methicillin/ceftriaxone/meropenem-resistant Staphylococcus aureus NRS10129 clinical isolate assessed as bacterial growth inhibition incubated for 16 to 18 hrs by CLSI based antibiotic susceptibility testing method. As to conditions: time 16-18 hrs. The series is classed as functional. Summed up:
as §1

Series [12] has as its system Mycobacterium tuberculosis. Put plainly: Antimycobacterial activity against Mycobacterium tuberculosis H37Rv ATCC 27294 assessed as bacterial growth inhibition incubated for 7 days by resazurin dye based broth microdilution method. The following applies: H37Rv ATCC 27294, 168 h, time 7 day. The series is classed as functional. The gist of the method: as §2
On the technique in general: Resazurin is reduced to fluorescent resorufin, in cell work by metabolically active cells.

For series [13], the system named is Staphylococcus aureus. Nature of the series: Antibacterial activity against methicillin/ceftriaxone/meropenem-resistant Staphylococcus aureus NRS10186 clinical isolate assessed as bacterial growth inhibition incubated for 16 to 18 hrs by CLSI based antibiotic susceptibility testing method. The series is classed as functional. The following applies: time 16-18 hrs. Summed up:
as §1

The next series concerns Klebsiella pneumoniae. Nature of the series: Antibacterial activity against Klebsiella pneumoniae BAA 1705 assessed as bacterial growth inhibition incubated for 16 to 18 hrs by CLSI based antibiotic susceptibility testing method. As to conditions: time 16-18 hrs. The series is classed as functional, organism-based. The gist of the method:
as §1

Series [14] concerns Staphylococcus aureus. Nature of the series: Antibacterial activity against methicillin/ceftriaxone/meropenem-resistant Staphylococcus aureus NRS10198 clinical isolate assessed as bacterial growth inhibition incubated for 16 to 18 hrs by CLSI based antibiotic susceptibility testing method. The series is classed as functional. The following applies: time 16-18 hrs. The gist of the method: as §1

Series [15] concerns Staphylococcus aureus. Nature of the series: Antibacterial activity against Staphylococcus aureus ATCC 29213 assessed as bacterial growth inhibition incubated for 16 to 18 hrs by CLSI based antibiotic susceptibility testing method. Format: functional. As to conditions: time 16-18 hrs. Summed up:
as §1

Series [16] relates to Mycobacteroides abscessus. Nature of the series: Antimycobacterial activity against Mycobacterium abscessus ATCC 19977 assessed as bacterial growth inhibition incubated for 72 hrs by resazurin dye based broth microdilution method. The series is classed as functional, organism-based. The gist of the method: as §2
Series [17] can be described thus: Selectivity index, ratio of CC50 for African green monkey Vero cells to MIC for Staphylococcus aureus ATCC 29213. The series is classed as toxicity, cell-based. As to conditions: read-out: Selectivity Index.
Series [18] concerns Staphylococcus aureus. Nature of the series: Antibacterial activity against methicillin/ceftriaxone/meropenem-resistant Staphylococcus aureus NRS10192 clinical isolate assessed as bacterial growth inhibition incubated for 16 to 18 hrs by CLSI based antibiotic susceptibility testing method. Format: functional. As to conditions: time 16-18 hrs. Summed up:
as §1

For series [19], the system named is Mycolicibacterium fortuitum. Put plainly: Antimycobacterial activity against Mycobacterium fortuitum ATCC 6841 assessed as bacterial growth inhibition incubated for 72 hrs by resazurin dye based broth microdilution method. The series is classed as functional, organism-based. Summed up: as §2

Each structure is given as a SMILES string. In brackets after ≈: the same amount, converted by molar mass. Activity calls are given as the source filed them.

As usually defined, the MIC is the smallest concentration in the dilution series that meets the test's criterion for growth inhibition. For orientation: CC50 means the concentration at which the toxic effect on the cells reaches its halfway point. Turning to `O=C(CN1C(=O)c2cccc3cccc(c23)C1=O)NC1CCN(C(=S)NC2CCCCCC2)CC1`, the “growth inhibition (GI)” value (in the series on Pseudomonas aeruginosa; in the series with Acinetobacter baumannii; in the series on Escherichia coli; in the series on Mycobacteroides chelonae; in the series with Klebsiella pneumoniae; in series [16]) was “inactive” throughout. In addition, the “growth inhibition (GI)” value in series [19] was “inactive”. Besides, the MIC in the series with Staphylococcus aureus [1] was found to be 0.5 µg/mL (≈ 1.01 µM); in the series with Staphylococcus aureus [2] it was 0.5 µg/mL (≈ 1.01 µM); in the series with Staphylococcus aureus [3], 1 µg/mL (≈ 2.03 µM); in the series on Staphylococcus aureus [4], 0.5 µg/mL (≈ 1.01 µM); in the series with Staphylococcus aureus [5], 0.5 µg/mL (≈ 1.01 µM); in the series on Staphylococcus aureus [6], 1 µg/mL (≈ 2.03 µM). Moreover, the MIC is 1 µg/mL (≈ 2.03 µM) with Staphylococcus aureus [7]; 1 µg/mL (≈ 2.03 µM) with Staphylococcus aureus [9]; 1 µg/mL (≈ 2.03 µM) in the series on Staphylococcus aureus [10]; 1 µg/mL (≈ 2.03 µM) in the series on Staphylococcus aureus [11]; over 64 µg/mL in series [12]; 0.5 µg/mL (≈ 1.01 µM) in the series with Staphylococcus aureus [13]. For the same molecule, the MIC with Staphylococcus aureus [14] came to 1 µg/mL (≈ 2.03 µM); in the series on Staphylococcus aureus [15], 0.5 µg/mL (≈ 1.01 µM); in the series on Staphylococcus aureus [18], 1 µg/mL (≈ 2.03 µM). Moreover, the CC50 in series [8] is over 100 µg/mL. In series [17], the selectivity ratio is over 200.
Turning to `O=C(CN1C(=O)c2cccc3cccc(c23)C1=O)NC1CCN(C(=S)Nc2ccccc2)CC1`, the “growth inhibition (GI)” value (with Pseudomonas aeruginosa; with Acinetobacter baumannii; in the series with Escherichia coli; in the series with Mycobacteroides chelonae; in the series with Klebsiella pneumoniae; in series [16]) was “inactive” in each case. For the same molecule, the “growth inhibition (GI)” value in series [19] was “inactive”. Further, the minimal inhibitory concentration (MIC) is 2 µg/mL (≈ 4.23 µM) in the series on Staphylococcus aureus [1]; 2 µg/mL (≈ 4.23 µM) with Staphylococcus aureus [2]; 2 µg/mL (≈ 4.23 µM) with Staphylococcus aureus [3]; 4 µg/mL (≈ 8.46 µM) in the series on Staphylococcus aureus [4]; 2 µg/mL (≈ 4.23 µM) with Staphylococcus aureus [5]; 2 µg/mL (≈ 4.23 µM) with Staphylococcus aureus [6]. In addition, the MIC in the series on Staphylococcus aureus [7] was 4 µg/mL (≈ 8.46 µM); in the series with Staphylococcus aureus [9] it was 4 µg/mL (≈ 8.46 µM); with Staphylococcus aureus [10], 4 µg/mL (≈ 8.46 µM); with Staphylococcus aureus [11] it was 4 µg/mL (≈ 8.46 µM); in [12] it was over 64 µg/mL; with Staphylococcus aureus [13] it was 2 µg/mL (≈ 4.23 µM). For the same molecule, the MIC worked out at 2 µg/mL (≈ 4.23 µM) with Staphylococcus aureus [14], 4 µg/mL (≈ 8.46 µM) in the series with Staphylococcus aureus [15] and 1 µg/mL (≈ 2.12 µM) in the series on Staphylococcus aureus [18]. The CC50 in series [8] was over 200 µg/mL. In series [17], the selectivity ratio was over 50.
With `O=C(CN1C(=O)c2cccc3cccc(c23)C1=O)N1CCC(NC(=S)Nc2ccccc2)CC1`, the “growth inhibition (GI)” value (in the series on Pseudomonas aeruginosa; in the series with Acinetobacter baumannii; in the series with Escherichia coli; in the series with Mycobacteroides chelonae; in the series with Klebsiella pneumoniae; in series [16]) was “inactive” in each case. Further, in series [19], the “growth inhibition (GI)” value is “inactive”. In addition, the minimal inhibitory concentration (MIC) with Staphylococcus aureus [1] came to 0.25 µg/mL (≈ 0.529 µM); in the series with Staphylococcus aureus [2] it was 0.25 µg/mL (≈ 0.529 µM); with Staphylococcus aureus [3], 0.25 µg/mL (≈ 0.529 µM); in the series with Staphylococcus aureus [4] it was 1 µg/mL (≈ 2.12 µM); in the series on Staphylococcus aureus [5] it was 0.25 µg/mL (≈ 0.529 µM); with Staphylococcus aureus [6] it was 0.5 µg/mL (≈ 1.06 µM). Moreover, the MIC with Staphylococcus aureus [7] is 1 µg/mL (≈ 2.12 µM); in the series with Staphylococcus aureus [9], 1 µg/mL (≈ 2.12 µM); in the series on Staphylococcus aureus [10], 0.5 µg/mL (≈ 1.06 µM); in the series with Staphylococcus aureus [11], 1 µg/mL (≈ 2.12 µM); in [12] it was over 64 µg/mL; in the series with Staphylococcus aureus [13], 0.25 µg/mL (≈ 0.529 µM). Besides, the MIC was 0.25 µg/mL (≈ 0.529 µM) in the series with Staphylococcus aureus [14], 0.5 µg/mL (≈ 1.06 µM) in the series with Staphylococcus aureus [15] and 0.25 µg/mL (≈ 0.529 µM) with Staphylococcus aureus [18]. This molecule yielded a CC50 in [8] of over 100 µg/mL. Further, in series [17], the selectivity ratio is over 200.
